In ChEMBL document CHEMBL2384953, “Design and synthesis of L- and D-phenylalanine derived rhodanines with novel C5-arylidenes as inhibitors of HCV NS5B polymerase” (Bioorg Med Chem, 2013):

Legend:
Hepatitis C virus [1] = test: Inhibition of HCV genotype 1b recombinant NS5B Cdelta21 polymerase assessed as inhibition of radioactive UMP incorporation into nascent RNA using […] template-primer after 1hr by liquid scintillation counting analysis; design: species or system Hepatitis C virus subtype 1b
How it was run: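 Recombinant HCV NS5BCΔ21 (genotype 1b), homopolymeric poly rA/U12 template-primer. Read-out is radioactive UMP incorporated into nascent RNA. Dose-response at 8-10 compound concentrations, in duplicate, two independent experiments. IC50 interpolated from nonlinear regression fits; mean ± SD.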

[2] = biological target: RNA-directed RNA polymerase (Hepacivirus hominis, UniProt O39930, M423T); test: Inhibition of HCV NS5B polymerase M423T mutant assessed as inhibition of radioactive UMP incorporation into nascent RNA using […] template-primer after 1hr by liquid scintillation counting analysis
How it was run: (§1)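 Mutant counterscreen with recombinant NS5BCΔ21 mutants: P495L (probe for TP-I site), M423T (TP-II), M414T (PP-I). Radioactive UMP incorporation into nascent RNA on poly rA/U12 template-primer, run as for wild-type. IC50 from dose-response curves by nonlinear regression; mean ± SD of at least two independent experiments in duplicate.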

[3] = biological target: RNA-directed RNA polymerase (Hepacivirus hominis, UniProt O39930, P495L); test: Inhibition of HCV NS5B polymerase P495L mutant assessed as inhibition of radioactive UMP incorporation into nascent RNA using […] template-primer after 1hr by liquid scintillation counting analysis; how it was run: as §1
Hepacivirus hominis [4] = test: Selectivity ratio of IC50 for HCV NS5B polymerase P495L mutant to IC50 for wild type HCV NS5B polymerase
How it was run: (§2)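 Recombinant HCV NS5BCΔ21 (genotype 1b), wild type and the P495L, M423T and M414T mutants, each assayed for incorporation of radioactive UMP into nascent RNA on homopolymeric poly rA/U12 template-primer. IC50s came from nonlinear regression of dose-response curves (8-10 compound concentrations, duplicate, at least two independent experiments, mean ± SD). The ratio is mutant IC50 over wild-type IC50.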

[5] = biological target: RNA-directed RNA polymerase (Hepacivirus hominis, UniProt O39930, M414T); test: Inhibition of HCV NS5B polymerase M414T mutant assessed as inhibition of radioactive UMP incorporation into nascent RNA using […] template-primer after 1hr by liquid scintillation counting analysis; how it was run: as §1
Hepacivirus hominis [6] = test: Selectivity ratio of IC50 for HCV NS5B polymerase M414T mutant to IC50 for wild type HCV NS5B polymerase; how it was run: as §2
Hepacivirus hominis [7] = test: Selectivity ratio of IC50 for HCV NS5B polymerase M423T mutant to IC50 for wild type HCV NS5B polymerase; how it was run: as §2
[8] = Cytotoxicity against human hepatoma cells; format: cell-based
Hepatitis C virus [9] = test: Antiviral activity against hepatitis C virus infected in human hepatoma cells assessed as inhibition of HCV replication at 100 uM; format: functional, Hepacivirus hominis

RNA-directed RNA polymerase (Hepacivirus hominis, UniProt O39930, M414T), sequence (O39930 entry or part of it M414T): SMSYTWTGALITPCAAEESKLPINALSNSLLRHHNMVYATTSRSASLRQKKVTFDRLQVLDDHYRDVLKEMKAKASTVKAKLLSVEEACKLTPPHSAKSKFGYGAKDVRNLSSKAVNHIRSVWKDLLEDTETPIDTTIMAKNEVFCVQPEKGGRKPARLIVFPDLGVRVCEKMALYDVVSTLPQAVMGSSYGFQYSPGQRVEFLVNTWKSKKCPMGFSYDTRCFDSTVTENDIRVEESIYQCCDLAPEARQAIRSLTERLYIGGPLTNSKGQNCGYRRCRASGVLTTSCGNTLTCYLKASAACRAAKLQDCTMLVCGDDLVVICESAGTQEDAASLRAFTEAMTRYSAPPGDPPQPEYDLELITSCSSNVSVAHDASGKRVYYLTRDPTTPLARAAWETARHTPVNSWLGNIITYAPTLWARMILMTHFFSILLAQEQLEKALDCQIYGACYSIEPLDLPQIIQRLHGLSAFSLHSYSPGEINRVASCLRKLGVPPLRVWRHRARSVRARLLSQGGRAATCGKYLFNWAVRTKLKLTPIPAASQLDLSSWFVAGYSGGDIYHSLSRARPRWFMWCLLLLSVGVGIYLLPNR
RNA-directed RNA polymerase (Hepacivirus hominis, UniProt O39930, P495L), sequence (O39930 entry or part of it P495L): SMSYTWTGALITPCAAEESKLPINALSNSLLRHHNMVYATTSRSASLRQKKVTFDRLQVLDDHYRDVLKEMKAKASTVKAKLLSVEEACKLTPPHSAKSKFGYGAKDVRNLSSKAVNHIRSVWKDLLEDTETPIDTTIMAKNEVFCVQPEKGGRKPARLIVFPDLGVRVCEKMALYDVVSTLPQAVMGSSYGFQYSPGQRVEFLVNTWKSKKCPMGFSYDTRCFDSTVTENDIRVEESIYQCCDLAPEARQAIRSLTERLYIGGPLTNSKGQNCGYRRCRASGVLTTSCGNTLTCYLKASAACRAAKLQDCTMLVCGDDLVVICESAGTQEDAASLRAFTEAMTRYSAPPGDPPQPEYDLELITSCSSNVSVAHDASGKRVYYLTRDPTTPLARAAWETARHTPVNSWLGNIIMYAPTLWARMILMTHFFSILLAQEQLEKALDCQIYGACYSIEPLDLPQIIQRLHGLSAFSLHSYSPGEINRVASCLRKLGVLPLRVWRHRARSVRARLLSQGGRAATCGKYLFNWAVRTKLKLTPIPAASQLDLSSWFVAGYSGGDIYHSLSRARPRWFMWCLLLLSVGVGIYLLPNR
RNA-directed RNA polymerase (Hepacivirus hominis, UniProt O39930, M423T), sequence (O39930 entry or part of it M423T): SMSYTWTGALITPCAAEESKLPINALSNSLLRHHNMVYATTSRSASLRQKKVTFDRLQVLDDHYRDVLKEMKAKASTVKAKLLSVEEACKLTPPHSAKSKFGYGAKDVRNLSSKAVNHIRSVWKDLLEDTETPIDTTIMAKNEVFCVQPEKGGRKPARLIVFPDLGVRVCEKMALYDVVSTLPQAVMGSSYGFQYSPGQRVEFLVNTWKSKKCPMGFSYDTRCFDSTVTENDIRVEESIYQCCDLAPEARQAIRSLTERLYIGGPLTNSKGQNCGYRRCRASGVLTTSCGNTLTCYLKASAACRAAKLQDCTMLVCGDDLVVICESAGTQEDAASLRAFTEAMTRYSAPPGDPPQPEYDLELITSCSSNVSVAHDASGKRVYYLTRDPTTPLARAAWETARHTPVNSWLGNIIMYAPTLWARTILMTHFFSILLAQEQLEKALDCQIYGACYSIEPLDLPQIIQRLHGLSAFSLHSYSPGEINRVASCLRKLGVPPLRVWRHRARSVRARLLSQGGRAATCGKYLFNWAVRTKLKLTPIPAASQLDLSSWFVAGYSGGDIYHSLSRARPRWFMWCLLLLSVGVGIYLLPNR

SMILES | IC50 (Hepatitis C virus [1]) [µM] | other results
O=C(O)[C@H](Cc1ccccc1)N1C(=O)/C(=C/c2ccc(Cl)c(Cl)c2)SC1=S | 19.4 | –
O=C(O)[C@H](Cc1ccccc1)N1C(=O)/C(=C/c2cccc(Oc3ccc(Cl)c(Cl)c3)c2)SC1=S | 2.6 | IC50 [2]: 3 µM; IC50 [3]: 2.8 µM; Ratio IC50 (Hepacivirus hominis [4]): < 1.5; IC50 [5]: 47.8 µM; Ratio IC50 (Hepacivirus hominis [6]): 16; Ratio IC50 (Hepacivirus hominis [7]): < 1.5
COc1ccc(Oc2cccc(/C=C3\SC(=S)N([C@@H](Cc4ccccc4)C(=O)O)C3=O)c2)cc1 | 8.3 | –
O=C(O)[C@H](Cc1ccccc1)N1C(=O)/C(=C/c2ccc(F)c(F)c2)SC1=S | 16.3 | –
O=C(O)[C@H](Cc1ccccc1)N1C(=O)/C(=C/c2ccc(Cl)cc2)SC1=S | 22.3 | –
O=C(O)[C@H](Cc1ccccc1)N1C(=O)/C(=C/c2cccc(Oc3ccc(Cl)cc3)c2)SC1=S | 3.4 | IC50 [2]: 4.2 µM; IC50 [3]: 3.6 µM; Ratio IC50 (Hepacivirus hominis [4]): < 1.5; IC50 [5]: 55.7 µM; Ratio IC50 (Hepacivirus hominis [6]): 16; Ratio IC50 (Hepacivirus hominis [7]): < 1.5
O=C(O)[C@H](Cc1ccccc1)N1C(=O)/C(=C/c2cc(F)cc(F)c2)SC1=S | 26 | –
N#Cc1cccc(/C=C2\SC(=S)N([C@@H](Cc3ccccc3)C(=O)O)C2=O)c1 | 30.7 | –
O=C(O)[C@H](Cc1ccccc1)N1C(=O)/C(=C/c2cccc(Cc3ccccc3)c2)SC1=S | 4.8 | Activity [8]: Non-toxic; inhibition at 100 µM (Hepatitis C virus [9]): 30%
O=C(O)[C@H](Cc1ccccc1)N1C(=O)/C(=C/c2ccc(Br)cc2)SC1=S | 11.7 | –
O=C(O)[C@H](Cc1ccccc1)N1C(=O)/C(=C/c2cccc(-c3ccccc3)c2)SC1=S | 16.6 | –
O=C(O)[C@@H](Cc1ccccc1)N1C(=O)/C(=C/c2cccc(Oc3ccccc3)c2)SC1=S | 19.3 | –
O=C(O)[C@H](Cc1ccccc1)N1C(=O)/C(=C/c2cccc(Oc3ccccc3)c2)SC1=S | 6.7 | –
O=C(O)[C@H](Cc1ccccc1)N1C(=O)/C(=C/c2cccc(Oc3ccc(F)cc3)c2)SC1=S | 12.5 | –
O=C(O)[C@H](Cc1ccccc1)N1C(=O)/C(=C/c2ccc(Oc3ccccc3)cc2)SC1=S | 50.7 | –
O=C(O)[C@@H](Cc1ccccc1)N1C(=O)/C(=C/c2cccc(Oc3cccc(Cl)c3)c2)SC1=S | 4.1 | –
O=C(O)[C@H](Cc1ccccc1)N1C(=O)/C(=C/c2cccc(OC/C=C\c3ccccc3)c2)SC1=S | 6.4 | –
O=C(O)[C@H](Cc1ccccc1)N1C(=O)/C(=C/c2cccc(Cl)c2)SC1=S | 26.6 | –
O=C(O)[C@H](Cc1ccccc1)N1C(=O)/C(=C/c2ccc(F)cc2)SC1=S | 27.7 | –
O=C(O)[C@H](Cc1ccccc1)N1C(=O)/C(=C/c2cccc(Oc3cccc(F)c3)c2)SC1=S | 8.2 | –
O=C(O)[C@H](Cc1ccccc1)N1C(=O)/C(=C/c2cccc(Oc3cccc(Cl)c3)c2)SC1=S | 4.1 | –
O=C(O)[C@@H](Cc1ccccc1)N1C(=O)/C(=C/c2cccc(Oc3ccc(F)cc3)c2)SC1=S | 10.3 | –
O=C(O)[C@@H](Cc1ccccc1)N1C(=O)/C(=C/c2cccc(Oc3ccc(Cl)c(Cl)c3)c2)SC1=S | 5.4 | –
O=C(O)[C@H](Cc1ccccc1)N1C(=O)/C(=C/c2cccc(OCc3ccccc3)c2)SC1=S | 21.8 | –
O=C(O)[C@@H](Cc1ccccc1)N1C(=O)/C(=C/c2cccc(Oc3ccc(Cl)cc3)c2)SC1=S | 5.1 | –
O=C(O)[C@H](Cc1ccccc1)N1C(=O)/C(=C/c2cccc(Br)c2)SC1=S | 7.4 | –
O=C(c1ccccc1)c1cccc(/C=C2\SC(=S)N([C@@H](Cc3ccccc3)C(=O)O)C2=O)c1 | 11.1 | –
O=C(O)[C@H](Cc1ccccc1)N1C(=O)/C(=C/c2ccccc2Oc2ccccc2)SC1=S | 13.3 | –
